Measured values from different studies.
Protocols differ between the studies behind these lines.
Target: Homeodomain-interacting protein kinase 4 (HIPK4, Homo sapiens, UniProt Q8NE63)
Residues used in one study (Q8NE63 1-616): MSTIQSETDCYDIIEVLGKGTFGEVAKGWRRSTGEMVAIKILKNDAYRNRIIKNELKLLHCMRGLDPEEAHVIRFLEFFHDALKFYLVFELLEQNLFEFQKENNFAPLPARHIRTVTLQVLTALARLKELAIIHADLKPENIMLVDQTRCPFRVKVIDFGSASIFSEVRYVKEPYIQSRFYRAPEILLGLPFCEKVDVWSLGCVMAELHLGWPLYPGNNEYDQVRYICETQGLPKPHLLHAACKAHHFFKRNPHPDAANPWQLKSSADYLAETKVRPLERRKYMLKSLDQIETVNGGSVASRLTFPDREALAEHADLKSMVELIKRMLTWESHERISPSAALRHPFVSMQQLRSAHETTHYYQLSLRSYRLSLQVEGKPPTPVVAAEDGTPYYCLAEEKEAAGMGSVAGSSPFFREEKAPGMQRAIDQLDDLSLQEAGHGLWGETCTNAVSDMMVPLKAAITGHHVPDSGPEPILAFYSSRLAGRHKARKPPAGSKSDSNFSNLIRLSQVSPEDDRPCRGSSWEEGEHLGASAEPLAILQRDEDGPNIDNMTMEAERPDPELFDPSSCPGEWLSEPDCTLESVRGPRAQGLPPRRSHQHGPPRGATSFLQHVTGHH

SMILES	assay	conditions	measurement	result
C#Cc1cc(-c2cc(Nc3nc(N[C@@H](C)c4ccc(F)cn4)ncc3Cl)n[nH]2)ccc1C=O	enzyme activity, inhibitor	0.2 µM	inhibition	4.92%
C[C@H]1CC[C@H](n2c3cnccc3c3cnc(Nc4ccc5c(n4)CCN(C(=O)CO)C5)nc32)CC1	binding, competition with immobilised ligand	1 µM	remaining binding	56%
CC(C)S(=O)(=O)c1ccc2nccc(Nc3ccc4sc(C5CCCC5)nc4c3)c2c1	enzyme activity, inhibitor	1 µM	activity vs control	98%
CN1CCN(C(=O)c2ccc(NC(=O)Nc3ccc(N(C)c4ccnc(Nc5ccc(CS(C)(=O)=O)cc5)n4)cc3)cc2)CC1	binding, competition with immobilised ligand	1 µM	remaining binding	74%
CO[C@@H]1[C@H](N(C)C(=O)c2ccccc2)C[C@H]2O[C@]1(C)n1c3ccccc3c3c4c(c5c6ccccc6n2c5c31)C(=O)NC4	enzyme activity, inhibitor	1 µM	inhibition	23%
C1=C/COCc2cc(ccc2OCCN2CCCC2)Nc2nccc(n2)-c2cccc(c2)COC/1	binding	0.1 µM	remaining binding	2.3%
CC#CC(=O)N1CCC[C@H]1c1nc(-c2ccc(C(=O)Nc3ccccn3)cc2)c2c(N)nccn12	enzyme activity, inhibitor	1 µM	inhibition	0%
CCCCC(=O)Nc1ccc(-c2ccc3ncn(CCC)c(=O)c3c2)cn1	binding, competition with immobilised ligand	0.5 µM	remaining binding	66%
